According to ChEMBL document CHEMBL1138546, “Synthesis and antimalarial activity of hydroxyethylpiperazine derivatives” (Eur J Med Chem, 2009):
≈ marks a conversion by molar mass, not a printed value.

Key:
Plasmodium falciparum = assay: Antimalarial activity after 24 hrs against chloroquine-resistant Plasmodium falciparum W2 by [3H]hypoxanthine uptake; format: functional, organism-based
Summary of the method: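 P. falciparum cultured in human O+ erythrocytes, 5% hematocrit, RPMI 1640 plus 10% human plasma. Sorbitol-synchronized trophozoites set at 2% parasitaemia, 2.5% hematocrit with ethanol-dissolved compounds at various concentrations in hypoxanthine-free RPMI 1640; chloroquine reference in each run. Growth read by [³H]-hypoxanthine incorporation; IC50 versus drug-free controls from curve fitting of dose-response data.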

[1] = Cytotoxicity against mouse J774 cells assessed as cell viability at 10 ug/ml after 24 hrs by MTT assay; format: cell-based; details: read-out: Activity
Summary of the method: (§1)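 Murine J774 monocyte/macrophages seeded at 2×10^6 cells/well, left 1 h at 37 °C, 5% CO2 in RPMI 1640 with 10% fetal bovine serum, 2 mM L-glutamine, 25 µg/ml gentamicin, pH 7.4. Adherent cells exposed to compounds (0.1–100 µg/ml) for 20 h, then MTT (5 mg/ml) added for 4 h. Formazan dissolved in DMSO, absorbance read at 540 nm. Result given as percent viability.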

[2] = Cytotoxicity against mouse J774 cells assessed as cell viability at 100 ug/ml after 24 hrs by MTT assay; format: cell-based; details: read-out: Activity; summary of the method: as §1
[3] = Cytotoxicity against mouse J774 cells assessed as cell viability at 0.1 ug/ml after 24 hrs by MTT assay; format: cell-based; details: read-out: Activity; summary of the method: as §1
[4] = Cytotoxicity against mouse J774 cells assessed as cell viability at 1 ug/ml after 24 hrs by MTT assay; format: cell-based; details: read-out: Activity; summary of the method: as §1

| Structure (SMILES) | IC50 (Plasmodium falciparum) [µg/mL] | viability at 24 h, 10 ug/ml [1] [%] | viability at 24 h, 100 ug/ml [2] [%] | viability at 24 h, 0.1 ug/ml [3] [%] | viability at 24 h, 1 ug/ml [4] [%] |
| --- | --- | --- | --- | --- | --- |
| CN1CCN(C[C@@H](O)[C@H](Cc2ccccc2)NC(=O)OC(C)(C)C)CC1 | > 50 | 100 | 100 | 94 | 100 |
| CC(C)(C)OC(=O)N[C@@H](Cc1ccccc1)[C@H](O)CN1CCN(Cc2ccc(N)cc2)CC1 | 15.8 (≈ 34.8 µM) | 98 | 85 | 100 | 98 |
| CC(C)(C)OC(=O)N[C@@H](Cc1ccccc1)[C@H](O)CN1CCN(Cc2ccc([N+](=O)[O-])cc2)CC1 | 23.5 (≈ 48.5 µM) | 98 | 81 | 100 | 100 |
| COc1ccc(CN2CCN(C[C@@H](O)[C@H](Cc3ccccc3)NC(=O)OC(C)(C)C)CC2)cc1 | 6.2 (≈ 13.2 µM) | 100 | 85 | 100 | 100 |
| CC(C)(C)OC(=O)N[C@@H](Cc1ccccc1)[C@H](O)CN1CCN(Cc2ccc(Cl)cc2)CC1 | 7.7 (≈ 16.2 µM) | 100 | 88 | 100 | 100 |
| Cc1cccc(C)c1OCC(=O)N[C@@H](Cc1ccccc1)[C@@H](O)C[C@H](Cc1ccccc1)NC(=O)[C@H](C(C)C)N1CCCNC1=O [LOPINAVIR] | 1.7 (≈ 2.7 µM) |  |  |  |  |
| CC(C)(C)OC(=O)N[C@@H](Cc1ccccc1)[C@H](O)CN1CCN(Cc2ccccc2)CC1 | 14.9 (≈ 33.9 µM) | 100 | 100 | 95 | 100 |
| CC(C)(C)OC(=O)N[C@@H](Cc1ccccc1)[C@H](O)CN1CCN(c2ccccc2)CC1 | > 50 | 94 | 58 | 100 | 95 |
| CC(C)(C)NC(=O)[C@@H]1C[C@@H]2CCCC[C@@H]2CN1C[C@@H](O)[C@H](Cc1ccccc1)NC(=O)[C@H](CC(N)=O)NC(=O)c1ccc2ccccc2n1 [SAQUINAVIR] | 7 (≈ 10.4 µM) |  |  |  |  |
| CC(C)(C)OC(=O)N[C@@H](Cc1ccccc1)[C@H](O)CN1CCNCC1 | > 50 | 100 | 65 | 100 | 100 |
| CC(C)(C)OC(=O)N[C@@H](Cc1ccccc1)[C@H](O)CN1CCN(Cc2ccc3c(c2)OCO3)CC1 | 5.1 (≈ 10.5 µM) | 100 | 82 | 100 | 98 |
| COc1ccc(CN2CCN(C[C@@H](O)[C@H](Cc3ccccc3)NC(=O)OC(C)(C)C)CC2)cc1OC | 7 (≈ 14 µM) | 100 | 83 | 100 | 100 |
| CC(C)(C)OC(=O)N[C@@H](Cc1ccccc1)[C@H](O)CN1CCN(Cc2ccc(F)cc2)CC1 | 7.5 (≈ 16.4 µM) | 99 | 90 | 100 | 100 |
